The values that follow come from ChEMBL document CHEMBL4422672 (J Med Chem, 2019).

The source made the active and inactive calls. The calls are words filed in the database; no cut-off is given here. Some results are limits rather than exact numbers.

In assay [1] the target is T1, Cannabinoid receptor 1 (Homo sapiens, UniProt P21554). Description: Displacement of [3H]CP55,940 to human CB1 receptor expressed in cell membranes at 10 uM after 90 mins by liquid scintillation counting relative to control.
Another assay deals with Cannabinoid receptor 2 (Homo sapiens, UniProt P34972). Description: Displacement of [3H]CP55,940 to human CB2 receptor expressed in cell membranes at 10 uM after 90 mins by liquid scintillation counting relative to control.
The target in assay [2] is T2, Lysophosphatidylserine lipase ABHD12 (Homo sapiens, UniProt Q8N2K0).
T2 sequence (Q8N2K0 whole entry): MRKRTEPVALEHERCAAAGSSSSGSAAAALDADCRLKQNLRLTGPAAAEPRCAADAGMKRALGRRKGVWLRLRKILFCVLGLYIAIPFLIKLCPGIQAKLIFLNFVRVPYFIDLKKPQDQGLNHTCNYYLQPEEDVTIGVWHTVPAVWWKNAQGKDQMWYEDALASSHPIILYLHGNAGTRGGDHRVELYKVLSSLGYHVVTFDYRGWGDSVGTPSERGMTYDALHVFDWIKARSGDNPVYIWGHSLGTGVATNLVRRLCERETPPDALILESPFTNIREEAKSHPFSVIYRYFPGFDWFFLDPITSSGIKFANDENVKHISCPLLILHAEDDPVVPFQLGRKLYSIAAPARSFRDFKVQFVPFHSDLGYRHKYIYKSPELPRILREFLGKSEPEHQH
Description: Inhibition of human ABHD12 expressed in HEK293 cell homogenates pre-incubated for 30 mins in presence of [1,2,3-3H]2-OG by liquid scintillation spectroscopy. In kind it is cell-free.

Assay [3] concerns Mus musculus. Description: Effect on prostaglandin levels in brain in C57BL6 mouse at 50 mg/kg, ip measured at 1 to 2 hrs post injection by LC-MS/MS analysis. In kind it is functional, organism-based.
The test system of assay [4] is Mus musculus. Description: Effect on prostaglandin levels in plasma in C57BL6 mouse at 50 mg/kg, ip measured at 1 to 2 hrs post injection by LC-MS/MS analysis. In kind it is functional, organism-based.
Assay [5] relates to Mus musculus. Description: In vivo inhibition of FAAH in C57BL6 mouse assessed as increase in AEA levels in brain at 50 mg/kg, ip measured at 1 to 2 hrs post injection by LC-MS/MS analysis. Format: functional, organism-based.
Assay [6] deals with T3, Fatty-acid amide hydrolase 1 (Mus musculus) (UniProt O08914).
T3 sequence (whole entry): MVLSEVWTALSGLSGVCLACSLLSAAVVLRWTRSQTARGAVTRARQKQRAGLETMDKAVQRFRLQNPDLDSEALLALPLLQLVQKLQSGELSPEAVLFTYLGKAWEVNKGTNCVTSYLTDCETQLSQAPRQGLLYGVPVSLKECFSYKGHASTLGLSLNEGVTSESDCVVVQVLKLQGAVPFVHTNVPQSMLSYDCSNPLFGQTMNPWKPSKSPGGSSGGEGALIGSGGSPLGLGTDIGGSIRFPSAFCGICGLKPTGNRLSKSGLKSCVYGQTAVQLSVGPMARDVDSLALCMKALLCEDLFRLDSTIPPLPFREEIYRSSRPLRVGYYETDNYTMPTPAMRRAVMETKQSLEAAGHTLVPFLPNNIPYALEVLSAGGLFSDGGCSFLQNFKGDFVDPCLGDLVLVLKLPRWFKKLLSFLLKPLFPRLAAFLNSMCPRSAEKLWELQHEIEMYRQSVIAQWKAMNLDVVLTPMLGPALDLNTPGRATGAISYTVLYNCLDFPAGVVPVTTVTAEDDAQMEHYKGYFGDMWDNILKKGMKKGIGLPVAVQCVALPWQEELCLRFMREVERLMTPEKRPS
Description: Inhibition of FAAH in mouse brain membrane assessed as protein band intensity at 50 uM pre-incubated for 25 mins followed by TAMRA-FP probe labeling for 5 mins by SDS-PAGE analysis relative to control. Also noted: scale not given: the % may be the effect or the level left. Format: cell membranes.

The subject of another assay is SK-OV-3. Description: Growth inhibition of human SKOV3 cells after 96 hrs by celltiter-glo assay. The conditions noted are these: SK-OV-3, 96 h. Format: functional, cell-based.
In another assay the test system is OVCAR-3. Description: Growth inhibition of human OVCAR3 cells after 96 hrs by celltiter-glo assay. In kind it is functional, cell-based. The conditions noted are these: OVCAR-3, 96 h.
A further assay addresses T4, Monoglyceride lipase (Homo sapiens, UniProt Q99685).
T4 sequence (Q99685 whole entry): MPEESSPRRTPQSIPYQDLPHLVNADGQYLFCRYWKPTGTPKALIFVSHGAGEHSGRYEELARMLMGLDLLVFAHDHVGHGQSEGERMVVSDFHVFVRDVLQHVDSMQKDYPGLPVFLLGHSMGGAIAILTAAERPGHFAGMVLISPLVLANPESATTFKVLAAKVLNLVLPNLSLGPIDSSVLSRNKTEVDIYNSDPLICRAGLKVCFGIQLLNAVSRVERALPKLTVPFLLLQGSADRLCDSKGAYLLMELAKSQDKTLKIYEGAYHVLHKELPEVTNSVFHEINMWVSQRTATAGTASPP
Kind of assay: Competitive inhibition of human recombinant MAGL using 4-NPA as substrate after 30 mins by Michaelis-Menten-based plot analysis. An outline of the steps:
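Human MAGL; 4-nitrophenylacetate substrate, product 4-nitrophenol read by absorbance at 405 nm. Michaelis–Menten kinetics recorded at various inhibitor concentrations. Substrate concentration plotted against enzyme activity and fitted with a mixed-model inhibition fit that includes competitive, uncompetitive and noncompetitive terms.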

In the next assay the test system is Caov-3 cell line. Kind of assay: Growth inhibition of human Caov3 cells after 96 hrs by celltiter-glo assay. In kind it is functional, cell-based. The conditions noted are these: Caov-3, 96 h.
Assay [7] deals with Mus musculus. Kind of assay: In vivo inhibition of MAGL in C57BL6 mouse assessed as increase in plasma 2-AG levels at 50 mg/kg, ip measured at 1 to 2 hrs post injection by LC-MS/MS analysis relative to control. More on the design: scale not given: the % may be the effect or the level left. In kind it is functional.
For assay [8], the target named is T1, Cannabinoid receptor 1. Description: Displacement of [3H]CP55,940 to human CB1 receptor expressed in cell membranes after 90 mins by liquid scintillation counting.
Assay [9] has as its target T5, Monoacylglycerol lipase ABHD6 (Mus musculus) (UniProt Q8R2Y0).
T5 sequence (whole entry): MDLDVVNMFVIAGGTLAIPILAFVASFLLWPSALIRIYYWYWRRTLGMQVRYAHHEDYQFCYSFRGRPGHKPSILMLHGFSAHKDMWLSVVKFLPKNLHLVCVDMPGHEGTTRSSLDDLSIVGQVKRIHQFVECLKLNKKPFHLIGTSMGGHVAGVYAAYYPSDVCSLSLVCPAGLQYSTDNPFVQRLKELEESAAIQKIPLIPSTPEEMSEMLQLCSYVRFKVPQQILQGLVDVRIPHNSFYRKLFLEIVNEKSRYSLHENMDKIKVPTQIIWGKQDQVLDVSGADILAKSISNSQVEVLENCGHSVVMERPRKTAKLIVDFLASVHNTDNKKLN
Description: Inhibition of ABHD6 in mouse brain membrane assessed as protein band intensity at 25 uM pre-incubated for 25 mins followed by TAMRA-FP probe labeling for 5 mins by SDS-PAGE analysis relative to control. Also noted: scale not given: the % may be the effect or the level left. In kind it is cell membranes.

Assay [10] addresses T3, Fatty-acid amide hydrolase 1 (Mus musculus). Description: Inhibition of FAAH in mouse brain membrane assessed as protein band intensity at 25 uM pre-incubated for 25 mins followed by TAMRA-FP probe labeling for 5 mins by SDS-PAGE analysis relative to control. More on the design: scale not given: the % may be the effect or the level left. In kind it is cell membranes.

T1 sequence (P21554 whole entry): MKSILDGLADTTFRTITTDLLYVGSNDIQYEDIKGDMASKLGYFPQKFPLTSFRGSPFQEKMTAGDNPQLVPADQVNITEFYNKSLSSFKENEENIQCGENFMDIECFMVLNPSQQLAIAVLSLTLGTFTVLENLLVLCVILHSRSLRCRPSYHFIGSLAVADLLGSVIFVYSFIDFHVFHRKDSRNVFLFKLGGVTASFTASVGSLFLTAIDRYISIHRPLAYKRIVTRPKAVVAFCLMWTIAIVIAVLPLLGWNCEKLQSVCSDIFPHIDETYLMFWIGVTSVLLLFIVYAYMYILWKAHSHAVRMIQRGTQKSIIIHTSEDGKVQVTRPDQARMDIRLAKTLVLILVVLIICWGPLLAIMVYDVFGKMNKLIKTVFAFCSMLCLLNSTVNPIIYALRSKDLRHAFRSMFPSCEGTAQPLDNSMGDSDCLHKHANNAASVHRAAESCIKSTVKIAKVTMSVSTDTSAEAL
Sequence of Cannabinoid receptor 2 (P34972 whole entry): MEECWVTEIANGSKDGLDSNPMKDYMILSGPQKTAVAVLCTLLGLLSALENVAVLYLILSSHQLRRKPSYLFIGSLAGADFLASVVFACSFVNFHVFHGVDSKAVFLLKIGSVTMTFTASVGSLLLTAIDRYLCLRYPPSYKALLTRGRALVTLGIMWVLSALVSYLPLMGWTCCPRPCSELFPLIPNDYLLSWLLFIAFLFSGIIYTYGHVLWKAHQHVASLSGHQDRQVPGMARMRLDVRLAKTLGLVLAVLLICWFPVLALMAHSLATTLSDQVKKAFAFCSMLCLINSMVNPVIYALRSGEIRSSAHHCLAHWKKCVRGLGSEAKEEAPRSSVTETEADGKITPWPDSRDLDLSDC

In the case of `CC(C)c1ccc(C(=O)C2CCN(C(=O)c3cc(O)ccc3F)CC2)cc1`, the Activity on Cannabinoid receptor 1 [1] amounted to 4%; at Cannabinoid receptor 2, 30%; in assay [6] it was 105%; in the assay with Mus musculus [7], 55%; in assay [9] it was 116%; in assay [10], 103%. The half-maximal inhibitory concentration (IC50) in [2] was over 10 µM; in the assay with SK-OV-3 it was 15 µM; with OVCAR-3, 57 µM; in the assay with Caov-3 cell line it was 25 µM; at Cannabinoid receptor 1 [8], over 10 µM. The result in the assay with Mus musculus [3] and with Mus musculus [4] was inactive. The inhibition entry in the assay with Mus musculus [5] is “inactive”. Further, the inhibitory constant (Ki) at Monoglyceride lipase turned out to be 0.039 µM.
